Laboratory results from ChEMBL document CHEMBL2016515, “Triazoloamides as potent γ-secretase modulators with reduced hERG liability” (Bioorg Med Chem Lett, 2012).

Legend:
Gamma-secretase [1] = test: Inhibition of gamma secretase-mediated amyloid beta42 production in human SH-SY5Y cells overexpressing beta-APP C-terminal SPA4CT by electrochemiluminescent analysis; assay type: cell-based
How it was run: (§1)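 Each compound tested in at least two independent experiments; values reported in μM.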

Gamma-secretase [2] = test: Inhibition of gamma secretase-mediated amyloid beta40 production in human SH-SY5Y cells overexpressing beta-APP C-terminal SPA4CT by electrochemiluminescent analysis; assay type: cell-based; how it was run: as §1
[3] = Inhibition of gamma-secretase-mediated notch intracellular domain cleavage in HeLa cells by luciferase reporter gene assay; assay type: cell-based
How it was run: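 Split-luciferase complementation: γ-secretase cleavage of NotchΔE frees NICD fused to N-terminal luciferase, which enters the nucleus and binds RBP-Jk fused to C-terminal luciferase. Total luminescence is read after adding luciferin to lysed cells. At least two independent experiments; values in μM.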

[4] = target: Voltage-gated inwardly rectifying potassium channel KCNH2 (Homo sapiens, UniProt Q12809)
Sequence of Voltage-gated inwardly rectifying potassium channel KCNH2 (Q12809 whole entry): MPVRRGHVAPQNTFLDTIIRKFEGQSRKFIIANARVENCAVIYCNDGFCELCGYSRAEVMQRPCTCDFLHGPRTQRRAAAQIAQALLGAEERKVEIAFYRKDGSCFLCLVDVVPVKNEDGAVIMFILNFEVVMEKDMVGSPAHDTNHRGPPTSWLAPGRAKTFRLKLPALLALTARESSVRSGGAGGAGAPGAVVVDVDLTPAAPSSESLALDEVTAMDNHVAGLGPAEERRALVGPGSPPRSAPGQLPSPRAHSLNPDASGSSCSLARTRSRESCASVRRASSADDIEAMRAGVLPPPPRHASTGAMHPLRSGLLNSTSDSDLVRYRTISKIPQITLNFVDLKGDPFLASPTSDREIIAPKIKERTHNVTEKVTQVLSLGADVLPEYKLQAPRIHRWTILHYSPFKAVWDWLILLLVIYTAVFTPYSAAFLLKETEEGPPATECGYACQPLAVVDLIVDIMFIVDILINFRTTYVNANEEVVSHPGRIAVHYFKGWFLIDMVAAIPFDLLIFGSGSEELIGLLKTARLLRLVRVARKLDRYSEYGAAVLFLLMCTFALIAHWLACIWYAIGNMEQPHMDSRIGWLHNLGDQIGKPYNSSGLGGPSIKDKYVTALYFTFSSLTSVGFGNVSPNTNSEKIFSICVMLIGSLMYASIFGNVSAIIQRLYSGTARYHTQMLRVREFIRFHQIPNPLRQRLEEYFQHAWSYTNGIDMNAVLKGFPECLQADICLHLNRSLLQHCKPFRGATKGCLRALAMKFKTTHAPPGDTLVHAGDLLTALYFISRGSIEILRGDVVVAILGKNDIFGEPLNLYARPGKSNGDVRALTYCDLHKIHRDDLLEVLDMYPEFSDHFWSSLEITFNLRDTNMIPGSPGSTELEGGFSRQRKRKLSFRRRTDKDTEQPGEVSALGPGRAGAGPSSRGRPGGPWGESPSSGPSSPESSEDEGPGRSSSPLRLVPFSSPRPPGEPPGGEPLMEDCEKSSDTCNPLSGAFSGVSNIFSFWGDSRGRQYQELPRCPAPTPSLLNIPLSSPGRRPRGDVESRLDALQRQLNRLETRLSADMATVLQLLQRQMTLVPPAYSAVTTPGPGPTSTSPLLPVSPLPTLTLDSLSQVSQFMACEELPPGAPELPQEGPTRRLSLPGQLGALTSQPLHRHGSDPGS

Compound	IC50 (Gamma-secretase [1])	IC50 (Gamma-secretase [2])	IC50 [3]	IC50 [4]
COc1cc(-c2cn(CC(=O)N([C@H](C)c3ccccc3)[C@H](C)c3ccccc3)nn2)ccc1-n1cnc(C)c1	0.43 µM	5.17 µM	> 50 µM	
COc1cc(-c2cn([C@H]3C[C@@H](c4ccccc4)CCN(CC(F)(F)F)C3=O)nn2)ccc1-n1cnc(C)c1	0.02 µM	0.15 µM	> 50 µM	
COc1cc(-c2cn([C@H]3C[C@@H](C(C)(C)C)CCN(CC(F)(F)F)C3=O)nn2)ccc1-n1cnc(C)c1	0.009 µM	0.17 µM	24.3 µM	
COc1cc(-c2cn(C3CC([Si](C)(C)C)CCNC3=O)nn2)ccc1-n1cnc(C)c1 (racemic)	0.33 µM	1.23 µM	45.3 µM	
COc1cc(-c2cn(CC(=O)N(CC(F)(F)F)c3ccc4c(c3)CCC4)nn2)ccc1-n1cnc(C)c1	0.18 µM	1.25 µM	24.6 µM	
COc1cc(-c2cn(C3CCCCNC3=O)nn2)ccc1-n1cnc(C)c1 (racemic)	4.42 µM	> 10 µM	> 50 µM	
COc1cc(-c2cn(CC(=O)N(CC(F)(F)F)c3ccc4ccccc4c3)nn2)ccc1-n1cnc(C)c1	0.08 µM	0.66 µM	48.5 µM	
COc1cc(-c2cn([C@H]3C[C@@H](C(F)(F)F)CCN(CC(F)(F)F)C3=O)nn2)ccc1-n1cnc(C)c1	0.02 µM	0.21 µM	> 50 µM	
COc1cc(-c2cn([C@H]3CCCCN(CC(F)(F)F)C3=O)nn2)ccc1-n1cnc(C)c1	0.3 µM	2.21 µM	> 50 µM	
COc1cc(-c2cn(CC(=O)N(CC(F)(F)F)c3ccc4c(c3)OC(F)(F)O4)nn2)ccc1-n1cnc(C)c1	0.16 µM	1.18 µM	38.2 µM	
COc1cc(-c2cn(C3CC(C(F)(F)F)CNC3=O)nn2)ccc1-n1cnc(C)c1 (racemic)	1.11 µM	6.16 µM	> 50 µM	> 30 µM
COc1cc(-c2cn([C@H]3C[C@@H](C(F)(F)F)CN(CC(F)(F)F)C3=O)nn2)ccc1-n1cnc(C)c1	0.29 µM	1.91 µM	> 50 µM	
COc1cc(-c2cn(C3CC(C(F)(F)F)CCNC3=O)nn2)ccc1-n1cnc(C)c1 (racemic)	1.27 µM	9.1 µM	> 50 µM	
COc1cc(-c2cn(C3CC[C@H]4CCCC[C@@H]4NC3=O)nn2)ccc1-n1cnc(C)c1 (mixture of isomers)	0.62 µM	3.86 µM	> 50 µM	
COc1cc(-c2cn(CC(=O)N(Cc3ccccc3)CC(F)(F)F)nn2)ccc1-n1cnc(C)c1	0.27 µM	2.43 µM	> 40 µM	
COc1cc(-c2cn(CC(=O)N(CC(F)(F)F)c3cccc4ccccc34)nn2)ccc1-n1cnc(C)c1	0.09 µM	0.41 µM	45.1 µM	
COc1cc(-c2cn(CC(=O)Nc3ccc4c(c3)OC(F)(F)O4)nn2)ccc1-n1cnc(C)c1	0.45 µM	2.07 µM	29.6 µM	
COc1cc(-c2cn(CC(=O)NC3C4CC5CC(C4)CC3C5)nn2)ccc1-n1cnc(C)c1 (configuration not stated)	0.68 µM	> 10 µM	> 50 µM	
COc1cc(-c2cn(C3C(=O)NC4CCC3C4)nn2)ccc1-n1cnc(C)c1 (racemic)	1.09 µM	9.87 µM	> 50 µM	
COc1cc(-c2cn(CC(=O)N(Cc3ccccc3)[C@H](C)c3ccccc3)nn2)ccc1-n1cnc(C)c1	0.23 µM	3.01 µM	> 50 µM	
COc1cc(-c2cn(C3CC(C4CCCCC4)CCNC3=O)nn2)ccc1-n1cnc(C)c1 (racemic)	0.16 µM	0.66 µM	17 µM	3.68 µM
COc1cc(-c2cn(CC(=O)N(Cc3ccc(F)cc3)C3C4CC5CC(C4)CC3C5)nn2)ccc1-n1cnc(C)c1 (configuration not stated)	0.24 µM	1.9 µM	> 50 µM	0.25 µM
COc1cc(-c2cn([C@H]3C[C@@H]([Si](C)(C)C)CCN(Cc4ccccc4)C3=O)nn2)ccc1-n1cnc(C)c1	0.07 µM	0.44 µM	10.2 µM	

Continued by falling IC50 (Gamma-secretase [1]), values first:

IC50 (Gamma-secretase [1])	IC50 (Gamma-secretase [2])	IC50 [3]	Compound	IC50 [4]
1.63 µM	> 10 µM		COc1cc(-c2cn(CC(=O)N(c3ccccc3)c3ccccc3)nn2)ccc1-n1cnc(C)c1	
1.31 µM	7.42 µM	> 50 µM	COc1cc(-c2cn(C3CC(C)(C)CCNC3=O)nn2)ccc1-n1cnc(C)c1 (racemic)	20.8 µM
0.94 µM	> 10 µM	> 50 µM	COc1cc(-c2cn(CC(=O)N3CCC(c4nc5ccccc5o4)CC3)nn2)ccc1-n1cnc(C)c1	10.3 µM
0.62 µM	8.71 µM		COc1cc(-c2cn(CC(=O)N(c3ccccc3)C3CCCCC3)nn2)ccc1-n1cnc(C)c1	
0.61 µM	4.85 µM	26.7 µM	COc1cc(-c2cn(CC(=O)Nc3cccc4ccccc34)nn2)ccc1-n1cnc(C)c1	> 10 µM
0.48 µM	5.12 µM	> 50 µM	COc1cc(-c2cn(C3CCCC(C(C)(C)C)NC3=O)nn2)ccc1-n1cnc(C)c1 (racemic)	
0.37 µM	4.42 µM	> 50 µM	COc1cc(-c2cn(CC(=O)N(Cc3ccccc3)Cc3ccccc3)nn2)ccc1-n1cnc(C)c1	
0.24 µM	1.33 µM	> 50 µM	COc1cc(-c2cn([C@H]3C[C@@H](C(C)(C)C)CCN(CC45CC6CC(CC(C6)C4)C5)C3=O)nn2)ccc1-n1cnc(C)c1	
0.2 µM	> 10 µM	9 µM	COc1cc(-c2cn(CC(=O)N(C3CCCCC3)C3CCCCC3)nn2)ccc1-n1cnc(C)c1	
0.13 µM	0.84 µM	20 µM	COc1cc(-c2cn([C@H]3C[C@@H](C(C)(C)C)CCN(CC(C)(C)C)C3=O)nn2)ccc1-n1cnc(C)c1	
0.08 µM	0.51 µM	11.1 µM	COc1cc(-c2cn([C@H]3CC[C@H](c4ccccc4)CN(Cc4ccccc4)C3=O)nn2)ccc1-n1cnc(C)c1	
0.08 µM	0.42 µM	40.8 µM	COc1cc(-c2cn([C@H]3C[C@@H](C(F)(F)F)CCN(Cc4ccccc4)C3=O)nn2)ccc1-n1cnc(C)c1	
0.08 µM	0.42 µM	40.1 µM	COc1cc(-c2cn([C@H]3C[C@@H](C(C)(C)C)CCN(Cc4ccccc4)C3=O)nn2)ccc1-n1cnc(C)c1	
